Test results from ChEMBL document CHEMBL2311425, “Histone deacetylase (HDAC) inhibitors with a novel connecting unit linker region reveal a selectivity profile for HDAC4 and HDAC5 with improved activity against chemoresistant cancer cells” (J Med Chem, 2013).
pIC50: −log10 of the molar value.

Assays:
KYSE-510 [1] = test: Potentiation of 0.75 uM cisplatin-induced toxicity in 0.5 uM cisplatin resistant human KYSE-510 cells at 0.5 uM pretreated for 48 hrs followed by 0.5 uM cisplatin treatment by MTT assay; assay type: functional
In short: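 Cisplatin-resistant Kyse510 CisR (derived by weekly cycles of cisplatin over 24−30 weeks), grown in RPMI 1640 with 10% FCS at 37 °C, 5% CO₂. Test agent added 48 h before cisplatin, then 72 h further incubation. Viability by MTT (read at 544/690 nm) relative to untreated control wells. Combination index by Chou−Talalay method. Mean of three experiments.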

CAL-27 [2] = test: Potentiation of 2.5 uM cisplatin-induced toxicity in 1 uM cisplatin resistant human CAL27 cells at 1.5 uM pretreated for 48 hrs followed by 1 uM cisplatin treatment by MTT assay; assay type: functional
A2780 [3] = test: Potentiation of 1 uM cisplatin-induced toxicity in 5 uM cisplatin resistant human A2780 cells at 1 uM pretreated for 48 hrs followed by 5 uM cisplatin treatment by MTT assay; assay type: functional
A2780 [4] = test: Potentiation of 1 uM cisplatin-induced toxicity in 5 uM cisplatin resistant human A2780 cells at 1.5 uM pretreated for 48 hrs followed by 5 uM cisplatin treatment by MTT assay; assay type: functional
[5] = biological target: T1, Protein deacetylase HDAC6 (Homo sapiens, UniProt Q9UBN7); test: Inhibition of human HDAC6 by fluorescence assay
T1 sequence (Q9UBN7 whole entry): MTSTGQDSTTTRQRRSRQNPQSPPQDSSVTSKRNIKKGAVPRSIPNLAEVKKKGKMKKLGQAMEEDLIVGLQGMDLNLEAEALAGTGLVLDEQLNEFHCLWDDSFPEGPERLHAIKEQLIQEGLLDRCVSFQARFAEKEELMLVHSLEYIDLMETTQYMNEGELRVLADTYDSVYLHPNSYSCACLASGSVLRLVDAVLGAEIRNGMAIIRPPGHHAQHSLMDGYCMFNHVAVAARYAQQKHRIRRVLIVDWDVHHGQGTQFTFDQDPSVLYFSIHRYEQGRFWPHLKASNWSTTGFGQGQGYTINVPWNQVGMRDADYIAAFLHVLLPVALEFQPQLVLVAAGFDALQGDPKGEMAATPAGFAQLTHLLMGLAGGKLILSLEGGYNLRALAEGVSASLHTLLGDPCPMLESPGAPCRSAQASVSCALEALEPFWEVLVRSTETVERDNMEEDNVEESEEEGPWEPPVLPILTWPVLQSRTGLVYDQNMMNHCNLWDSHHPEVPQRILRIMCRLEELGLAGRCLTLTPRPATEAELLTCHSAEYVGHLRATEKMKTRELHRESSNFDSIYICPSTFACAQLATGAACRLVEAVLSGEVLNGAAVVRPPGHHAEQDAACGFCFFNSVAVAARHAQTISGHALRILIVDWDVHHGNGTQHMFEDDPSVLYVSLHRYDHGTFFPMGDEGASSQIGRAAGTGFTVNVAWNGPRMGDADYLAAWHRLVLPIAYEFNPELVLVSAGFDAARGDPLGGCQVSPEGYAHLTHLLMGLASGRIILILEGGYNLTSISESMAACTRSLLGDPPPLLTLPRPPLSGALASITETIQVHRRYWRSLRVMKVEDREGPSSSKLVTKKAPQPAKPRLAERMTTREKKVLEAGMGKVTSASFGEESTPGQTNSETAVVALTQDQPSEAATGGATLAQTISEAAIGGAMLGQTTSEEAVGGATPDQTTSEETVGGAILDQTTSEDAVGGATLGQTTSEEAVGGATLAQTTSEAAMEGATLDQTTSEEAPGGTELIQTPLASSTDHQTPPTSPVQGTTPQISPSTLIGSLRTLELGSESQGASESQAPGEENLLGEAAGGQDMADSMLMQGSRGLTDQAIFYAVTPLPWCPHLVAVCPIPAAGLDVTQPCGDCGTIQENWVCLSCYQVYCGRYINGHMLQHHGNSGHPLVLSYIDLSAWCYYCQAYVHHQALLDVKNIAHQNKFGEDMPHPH

Histone deacetylase = test: Inhibition of HDAC in cisplatin resistant human KYSE-510 cells after 18 hrs by fluorescence assay; assay type: cell-based
KYSE-510 [6] = test: Cytotoxicity against cisplatin resistant human KYSE-510 cells after 72 hrs by MTT assay; assay type: functional, cell-based; details: KYSE-510, 72 h
CAL-27 [7] = test: Cytotoxicity against cisplatin resistant human CAL27 cells after 72 hrs by MTT assay; assay type: functional, cell-based; details: CAL-27, 72 h
CAL-27 [8] = test: Cytotoxicity against cisplatin sensitive human CAL27 cells after 72 hrs by MTT assay; assay type: functional, cell-based; details: CAL-27, 72 h
A2780 [9] = test: Potentiation of 20 uM cisplatin-induced toxicity in 5 uM cisplatin resistant human A2780 cells at 0.25 uM pretreated for 48 hrs followed by 5 uM cisplatin treatment by MTT assay; assay type: functional
KYSE-510 [10] = test: Potentiation of 8 uM cisplatin-induced toxicity in 0.5 uM cisplatin resistant human KYSE-510 cells at 1.5 uM pretreated for 48 hrs followed by 0.5 uM cisplatin treatment by MTT assay; assay type: functional
KYSE-510 [11] = test: Potentiation of 8 uM cisplatin-induced toxicity in 0.5 uM cisplatin resistant human KYSE-510 cells at 1 uM pretreated for 48 hrs followed by 0.5 uM cisplatin treatment by MTT assay; assay type: functional
CAL-27 [12] = test: Potentiation of 45 uM cisplatin-induced toxicity in 1 uM cisplatin resistant human CAL27 cells at 1 uM pretreated for 48 hrs followed by 1 uM cisplatin treatment by MTT assay; assay type: functional
MDA-MB-231 [13] = test: Potentiation of […] cisplatin-induced toxicity in 1 uM cisplatin resistant human MDA-MB-231 cells at 1 uM pretreated for 48 hrs followed by 1 uM cisplatin treatment by MTT assay; assay type: functional
MDA-MB-231 [14] = test: Potentiation of 40 uM cisplatin-induced toxicity in 1 uM cisplatin resistant human MDA-MB-231 cells at 1.5 uM pretreated for 48 hrs followed by 1 uM cisplatin treatment by MTT assay; assay type: functional
MDA-MB-231 [15] = test: Potentiation of 40 uM cisplatin-induced toxicity in 1 uM cisplatin resistant human MDA-MB-231 cells at 1 uM pretreated for 48 hrs followed by 1 uM cisplatin treatment by MTT assay; assay type: functional
A2780 [16] = test: Potentiation of 8 uM cisplatin-induced toxicity in 5 uM cisplatin resistant human A2780 cells at 0.5 uM pretreated for 48 hrs followed by 5 uM cisplatin treatment by MTT assay; assay type: functional
A2780 [17] = test: Potentiation of 8 uM cisplatin-induced toxicity in 5 uM cisplatin resistant human A2780 cells at 0.25 uM pretreated for 48 hrs followed by 5 uM cisplatin treatment by MTT assay; assay type: functional

SMILES: Cc1cc(C)cc(C(=O)NOCCCCCC(=O)NO)c1
- Activity (KYSE-510 [1]): Dose-dependent effect
- fractional inhibitory concentration index (FICI) (KYSE-510 [1]): 0.07
- Activity (CAL-27 [2]): Dose-dependent effect
- fractional inhibitory concentration index (FICI) (CAL-27 [2]): 0.34
- Activity (A2780 [3]): Dose-dependent effect
- fractional inhibitory concentration index (FICI) (A2780 [3]): 0.82
- Activity (A2780 [4]): Dose-dependent effect
- fractional inhibitory concentration index (FICI) (A2780 [4]): 0.97
- pIC50 [5]: 7.25
- IC50 (Histone deacetylase): 350 nM
- pIC50 (KYSE-510 [6]): 5.61
- pIC50 (CAL-27 [7]): 5.74
- pIC50 (CAL-27 [8]): 5.99
- Activity (A2780 [9]): Dose-dependent effect
- fractional inhibitory concentration index (FICI) (A2780 [9]): 0.76
- Activity (KYSE-510 [10]): Dose-dependent effect
- fractional inhibitory concentration index (FICI) (KYSE-510 [10]): 0.16
- Activity (KYSE-510 [11]): Dose-dependent effect
- fractional inhibitory concentration index (FICI) (KYSE-510 [11]): 0.18
- Activity (CAL-27 [12]): Dose-dependent effect
- fractional inhibitory concentration index (FICI) (CAL-27 [12]): 0.27
- Activity (MDA-MB-231 [13]): Dose-dependent effect
- fractional inhibitory concentration index (FICI) (MDA-MB-231 [13]): 0.75
- Activity (MDA-MB-231 [14]): Dose-dependent effect
- fractional inhibitory concentration index (FICI) (MDA-MB-231 [14]): 0.84
- Activity (MDA-MB-231 [15]): Dose-dependent effect
- fractional inhibitory concentration index (FICI) (MDA-MB-231 [15]): 0.78
- Activity (A2780 [16]): Dose-dependent effect
- fractional inhibitory concentration index (FICI) (A2780 [16]): 0.66
- Activity (A2780 [17]): Dose-dependent effect
- fractional inhibitory concentration index (FICI) (A2780 [17]): 0.78
